Bioassay records as filed in PubChem BioAssay.
Hits are enriched below; roughly 2.3% of the tested compounds scored in any of these assays.
TRPC4 potent: TRPC4 (mouse) allosteric potentiation | Q9QUQ5 | HEK293 TRPC4beta/mu-opioid, DAMGO EC20, Fluo-4 Ca2+ flux; active compounds read high | B-score at 10 µM | 310,000 compounds, 0.42% hits | AID 2227;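 active = B-score of calcium response area above 5 SD of library B-scores, with initial fluorescence ratio within 5 SD of library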;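 note: B-score of integrated fluorescence ratio over time as area under calcium response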
TRPC6 activator: activators of mouse TRPC6 channel; Q61143; HEK293-TRPC6 membrane potential dye fluorescence; active compounds read high; B-score at 10 µM; 310,000 compounds, 0.13% hits; AID 2550;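 active = B-score of the integrated fluorescence ratio above library mean plus 3 SD, and starting fluorescence ratio within library mean plus 5 SD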;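 note: higher score means more depolarization so channel activation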
Target sequence (Q61143 whole entry, looked up): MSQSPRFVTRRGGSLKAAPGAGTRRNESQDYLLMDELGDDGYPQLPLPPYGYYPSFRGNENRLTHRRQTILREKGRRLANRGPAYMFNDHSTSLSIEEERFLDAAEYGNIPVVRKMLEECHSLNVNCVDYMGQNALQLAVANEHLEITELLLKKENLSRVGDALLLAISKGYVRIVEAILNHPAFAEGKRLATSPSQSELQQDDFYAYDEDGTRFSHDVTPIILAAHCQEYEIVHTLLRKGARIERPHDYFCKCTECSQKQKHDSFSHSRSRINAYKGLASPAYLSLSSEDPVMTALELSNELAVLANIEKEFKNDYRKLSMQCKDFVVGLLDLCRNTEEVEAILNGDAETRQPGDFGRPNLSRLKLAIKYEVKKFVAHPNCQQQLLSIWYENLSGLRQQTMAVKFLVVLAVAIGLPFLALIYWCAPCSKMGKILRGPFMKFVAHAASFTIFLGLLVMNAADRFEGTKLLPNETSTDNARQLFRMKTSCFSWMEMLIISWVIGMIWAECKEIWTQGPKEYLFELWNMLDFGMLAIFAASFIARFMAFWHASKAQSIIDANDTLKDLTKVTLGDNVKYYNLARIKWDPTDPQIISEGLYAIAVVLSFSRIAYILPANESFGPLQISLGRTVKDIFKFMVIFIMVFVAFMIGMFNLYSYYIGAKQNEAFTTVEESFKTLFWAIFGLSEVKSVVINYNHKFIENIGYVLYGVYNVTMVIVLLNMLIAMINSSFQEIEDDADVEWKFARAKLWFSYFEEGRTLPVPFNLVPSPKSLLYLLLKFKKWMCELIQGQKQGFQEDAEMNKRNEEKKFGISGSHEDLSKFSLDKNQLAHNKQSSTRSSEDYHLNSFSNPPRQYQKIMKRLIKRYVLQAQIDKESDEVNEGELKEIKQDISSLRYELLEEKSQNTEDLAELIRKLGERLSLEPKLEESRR
TRPC4 act: opens the mouse TRPC4 cation channel. HEK293 TRPC4beta/mu-opioid, Fluo4 calcium fluorescence; active compounds read high. 310,000 compounds, 0.49% hits. AID 2237. B-score at 10 µM;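 active = B-score above 5 SD of library B-scores, and initial fluorescence ratio not above library mean plus 5 SD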;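 note: positive B-score marks a calcium rise read as TRPC4 activation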
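Assay system: HEK293 cells stably co-expressing mouse TRPC4beta and mu-opioid receptor / Timing: Fluo4 dye loading 45 min at room temperature, 110 s recording / Signal: Fluo4 calcium-sensitive dye fluorescence, kinetic, 1 Hz baseline / Read-out: integrated baseline-normalised fluorescence ratio, converted to per-well B score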
TRPC4 block: TRPC4 (mouse) channel inhibition; B-score at 10 µM; HEK293 TRPC4beta/mu-opioid, DAMGO-evoked Fluo4 calcium flux; active compounds read low; Q9QUQ5; AID 2247; 300,000 compounds, 0.39% hits;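 active = B-score over 3 SD under the library average, no early fluorescence shift, positive overall ratio signal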
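Assay system: Stable TRPC4beta/mu-opioid receptor HEK293 cells | Reagent: DAMGO in two steps, submaximal then maximal | Compound dosing: Single concentration per test compound | Signal: Fluo4 Ca2+ flux fluorescence | Evaluation: Per-well B score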
TRPC6 inh: blocks the mouse TRPC6 cation channel; HEK293-TRPC6, membrane potential dye, ACh-evoked depolarization; active compounds read low; B-score at 10 µM; 310,000 compounds, 1.1% hits;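 active = B-score under library mean minus 3 SD, initial fluorescence not abnormally high, positive integrated signal ratio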;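 note: B-score derived from integrated fluorescence ratio over the kinetic read; more negative B-score means stronger inhibition of depolarization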
TRPC4 spec 2: second selectivity test of TRPC6 inhibitors: effect on mouse TRPC4. shares compounds with TRPC6 inh. inhibition, % at 10 µM. 920 compounds, 42% hits. HEK293 TRPC4/MOR, membrane potential dye fluorescence; channel activated by saturating DAMGO dose;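 active = compounds whose fluorescence signal differed from control wells by over 3 SD, either direction, in both duplicate plates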
TRPC4 spec: selectivity of TRPC6 inhibitors: effect on mouse TRPC4 | 920 compounds, 61% hits | HEK293 TRPC4/mu-opioid, membrane potential fluorescence | activity change, negative = inhibition, % at 10 µM | shares compounds with TRPC6 inh;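 active = rise or fall in signal beyond 3 SD of buffer-only wells in both replicate plates, either sign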;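 note: integrated kinetic ratio of fluorescence range over baseline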
HEK293 MPD ctr 2-1: second check of TRPC6 inhibitor effects in parental HEK293 cells; shares compounds with TRPC6 inh; parental HEK293 membrane potential dye fluorescence; maximal acetylcholine challenge after compound addition; signal change vs control, % at 10 µM; 920 compounds, 31% hits;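 active = membrane potential signal moving either way by over 3 SD of the maximum-effect control, in both duplicate plates, meaning non-specific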
HEK293 MPD ctr-1: counter-screen for TRPC6 inhibitors: effect in parental HEK293 cells; shares compounds with TRPC6 inh; parental HEK293 membrane potential dye fluorescence; membrane potential signal change, % at 10 µM; 920 compounds, 60% hits; AID 2780;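 active = membrane potential signal shifting up or down by more than 3 SD of buffer-only wells, on both duplicate plates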
HEK293 MPD ctr-2: checks TRPC6 modulator effects in parental HEK293 cells; shares compounds with TRPC6 inh; membrane potential dye fluorescence; membrane potential signal change, % at 10 µM; 2,400 compounds, 51% hits; AID 488924;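 active = membrane potential signal moves up or down beyond 5 SD from buffer-only wells, on both duplicate plates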
HEK293 MPD ctr 2-2: parental HEK293 nonspecific activity of TRPC6 modulators, second screen; AID 488926; membrane potential dye fluorescence; after compound, maximal acetylcholine stimulation; shares compounds with TRPC6 inh; inhibition, % at 10 µM; 2,400 compounds, 14% hits;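 active = membrane potential signal drops by more than 5 SD from the mean control signal, in both duplicate plates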;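 note: plate controls were acetylcholine ECmax control wells for no effect and buffer only wells for full effect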
TRPC4/MOR mod: mouse TRPC4 off-target activity of TRPC6 modulators; shares compounds with TRPC6 inh; HEK293 TRPC4/mu-opioid, membrane potential fluorescence; percent change from control (negative = decrease, positive = increase), % at 10 µM; 2,400 compounds, 69% hits;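 active = membrane potential signal moved up or down beyond 5 SD of buffer control wells, in both duplicate plates, actives on both sides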;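 note: plate controls were assay buffer wells for no effect and DAMGO maximal-effect wells for full effect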
TRPC4/MOR inh 2: second selectivity test of TRPC6 modulators against mouse TRPC4; shares compounds with TRPC6 inh; 2,400 compounds, 55% hits; HEK293 TRPC4/mu-opioid, membrane potential dye fluorescence; stimulated with maximal-effect DAMGO; inhibition, % at 10 µM; AID 488928;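 active = drop in membrane potential signal beyond 5 SD of the control wells in both duplicate plates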;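 note: TRPC4 counter screen for TRPC6 hits run under conditions tuned for TRPC6 not TRPC4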
TRPC6 inh conf: mouse TRPC6 inhibitor confirmation | inhibition, % at 10 µM | HEK293-TRPC6, membrane potential dye, ACh-evoked depolarization | 3,300 compounds, 43% hits | shares compounds with TRPC6 inh;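 active = fluorescence ratio falls more than 5 SD below the full-stimulation control mean, in both duplicate runs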;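 note: integrated fluorescence ratio of peak minus minimum over baseline after agonist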
TRPC6 act confirm: mouse TRPC6 activator confirmation; shares compounds with TRPC6 inh; HEK293-TRPC6 membrane potential dye fluorescence, FDSS; activation, % at 10 µM; 2,800 compounds, 11% hits;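 active = ratio signal rise beyond 5 SD above unstimulated control wells' mean, seen in both duplicate runs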;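 note: plate controls were buffer EC0 wells for no effect and acetylcholine ECmax response for full effect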
* hit, by the source's call; i = inactive; . = not tested or not shown.

SMILES	TRPC4 potent	TRPC6 activator	TRPC4 act	TRPC4 block	TRPC6 inh	HEK293 MPD ctr-2	HEK293 MPD ctr 2-2	TRPC4/MOR mod	TRPC4/MOR inh 2	TRPC6 inh conf	TRPC6 act confirm	others
O=C(OCc1nnc(-c2ccccc2)o1)c1ccc2c(c1)OCCO2	i	i	i	i	-5.8*	i	i	12%*	i	i	.
O=C1Nc2ccccc2OC1CC(=O)N1CCN(c2cccc(C(F)(F)F)c2)CC1 (configuration not stated)	i	i	i	i	-9.7*	.	.	.	.	i	i	TRPC4 spec 2=i;TRPC4 spec=i;HEK293 MPD ctr 2-1=i;HEK293 MPD ctr-1=i
CC(C)c1ccccc1OCCCCCN1CCOCC1	13*	i	i	i	i	.	.	.	.	.	.
CN(C)CC/C=C1/c2cc(F)ccc2Sc2ccc(Cl)cc21	i	i	i	i	-5.3*	i	i	9.5%*	58%*	i	i
Cc1ccc(-c2nc(NCc3cccnc3)c3ccccc3n2)cc1	i	i	i	i	i	.	.	.	.	.	.
CCCCN(CCCC)CCNC(=O)CN1C(=O)CSc2ccc(S(=O)(=O)N3CCOCC3)cc21	i	i	i	i	i	.	.	.	.	.	.
CN1CCN(C(=O)Nc2ccccc2)CC1	i	i	i	i	i	.	.	.	.	.	.
Cc1ccc(C(=O)NCC(=O)OCc2csc(-c3ccccc3)n2)cc1	i	i	i	i	i	.	.	.	.	.	.
Cc1cccc(NS(=O)(=O)c2cccc(C(=O)N3CCN(S(=O)(=O)c4ccccc4)CC3)c2)c1	i	13*	i	i	-13*	i	i	i	i	110%*	132%*
COc1ccccc1-c1noc2ncnc(Nc3cccc(C)c3C)c12	i	i	i	i	i	.	.	.	.	.	.
COc1ccc(OC)c(Nc2nc(NCCO)c3ccccc3n2)c1	i	i	i	-5*	-9*	.	.	.	.	79%*	i	TRPC4 spec 2=44%*;TRPC4 spec=-24%*;HEK293 MPD ctr 2-1=32%*;HEK293 MPD ctr-1=-274%*
CCC(C)(C)NC(=O)C(c1ccc(C)o1)N(Cc1cccs1)C(=O)Cn1nnc2ccccc21 (configuration not stated)	i	15*	i	i	i	342%*	i	80%*	i	i	99%*
CC(=O)OCCc1[nH]c2ccccc2c1C	i	i	i	i	i	.	.	.	.	.	.
N#Cc1c2ccc(OCC(=O)NCc3ccco3)cc2n2ccccc12	i	i	i	i	i	.	.	.	.	.	.
COc1cc(C(=O)Nc2cccc(NC(=O)c3cccs3)c2)cc(OC)c1OC	i	i	i	i	i	.	.	.	.	.	.
CCCCNC(=O)c1cc2c(=O)n3cccc(C)c3nc2n(CCN2CCOCC2)c1=N	i	i	i	i	-6.6*	.	.	.	.	i	i	TRPC4 spec 2=i;TRPC4 spec=i;HEK293 MPD ctr 2-1=-26%*;HEK293 MPD ctr-1=i
CC(C)(C)CN1CCC(Oc2cccc(C(=O)N3CCNC(=O)C3(C)C)c2)CC1	i	i	i	i	i	.	.	.	.	.	.
Cc1ccc(N(CC(=O)N/N=C/c2cccc(Br)c2)S(C)(=O)=O)cc1	i	i	i	i	i	.	.	.	.	.	.
Cc1ccc(S(=O)(=O)N2CCCC2C(=O)NCc2ccc3c(c2)OCO3)cc1 (configuration not stated)	i	i	i	i	i	.	.	.	.	.	.
CCCn1nc(C(=O)NC2CCCc3ccccc32)c2ccccc2c1=O (configuration not stated)	23*	i	i	i	i	.	.	.	.	.	.
COc1cc(/C=C/c2nc3ccc([N+](=O)[O-])cc3s2)ccc1OCC(=O)O	i	i	i	i	-6.7*	-69%*	i	-20%*	i	i	i
O=C(Nc1ccc(-n2cnnn2)cc1)c1cn2ccccc2n1	i	i	i	i	-5.1*	i	i	i	i	i	i
COc1ccc(-c2cc(-c3ccccc3)nc(NN)n2)cc1OC	i	i	i	i	i	.	.	.	.	.	.
CCS(=O)(=O)N1Cc2ccccc2CC1C(=O)Nc1nnc(SCc2ccc(C#N)cc2)s1 (configuration not stated)	i	23*	i	i	i	i	i	i	i	i	i
COc1ccc(-n2cc(CNC3CCC(O)CC3)c(-c3cccc(F)c3)n2)cc1 (configuration not stated)	i	i	i	i	-8.3*	.	.	.	.	i	i	TRPC4 spec 2=i;TRPC4 spec=i;HEK293 MPD ctr 2-1=i;HEK293 MPD ctr-1=i
COc1ccc(N2CCN(C(c3nnnn3C3CCCC3)C(C)C)CC2)cc1 (configuration not stated)	i	i	i	i	i	.	.	.	.	.	.
COc1cccc(Cn2c(Oc3cccc(C)c3)nc3c2c(=O)n(C)c(=O)n3C)c1	i	i	i	i	i	.	.	.	.	.	.
Cc1ccc(-c2cn(-c3ccc(OC(F)F)cc3)c3[n+]2CCCCC3)cc1	i	i	i	i	i	.	.	.	.	.	.
